From PubChem
Only some compounds are listed: those with a hit (about 0.29% of all), similar ones and a draw of the others.
proCasp3 act = activators of human procaspase-3 D3A mutant, primary screen, biochemical, absorbance, PC-3 D3A mutant, single concentration | recombinant procaspase-3 D3A, Ac-DEVD-pNA absorbance 405 nm | Caspase-3 (Homo sapiens), P42574 | AID 463141, 2010 | 330,000 tested, 0.11% active | activation, % at 8.5 µM;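 active means activation above the mean of all tested compounds plus 3 SD, cut at about 21% in these data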;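 further: 0% = DMSO alone and 100% = DMSO wells spiked with extra 5 µM PC-3 D3A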
Target sequence (P42574 whole entry D9A/D28A/D175A): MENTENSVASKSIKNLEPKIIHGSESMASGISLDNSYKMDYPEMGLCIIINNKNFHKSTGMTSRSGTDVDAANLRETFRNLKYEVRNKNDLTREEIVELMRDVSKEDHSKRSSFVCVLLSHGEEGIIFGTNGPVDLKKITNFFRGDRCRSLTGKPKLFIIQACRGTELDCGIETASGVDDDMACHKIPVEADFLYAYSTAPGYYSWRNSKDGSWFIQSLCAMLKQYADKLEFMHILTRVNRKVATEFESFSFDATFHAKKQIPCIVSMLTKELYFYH
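Assay system – Procaspase-3 D3A mutant, all three cleavage aspartates alanine · Controls – DMSO-only low control, 5 µM PC-3 D3A high control · Schedule – 1 h compound preincubation, 2 h substrate hydrolysis at 25 °C · Signal – 405 nm absorbance of p-nitroaniline, reads at 0 and 120 min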
PKA-R2B act = activators of PKA-R2B holoenzyme, primary screen, biochemical, fluorescence polarization, Cy5-IP20, human. cAMP-dependent protein kinase catalytic subunit beta (Homo sapiens) + cAMP-dependent …. PKA-R2B holoenzyme dissociation; R2B truncated from residue 108, S112A mutant; 0% DMSO only, 100% 113 µM cGMP. activation, % at 11.4 µM. 340,000 tested, 0.079% active. AID 504700, 2011;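 active means activation above a cutoff set at the mean over all compounds plus 3 SD, cut at about 18% in these data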;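 further: higher means more holoenzyme dissociation and a rise in polarization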
Target sequence (P31323 whole entry, looked up, other chains not shown, the tested form may be a part): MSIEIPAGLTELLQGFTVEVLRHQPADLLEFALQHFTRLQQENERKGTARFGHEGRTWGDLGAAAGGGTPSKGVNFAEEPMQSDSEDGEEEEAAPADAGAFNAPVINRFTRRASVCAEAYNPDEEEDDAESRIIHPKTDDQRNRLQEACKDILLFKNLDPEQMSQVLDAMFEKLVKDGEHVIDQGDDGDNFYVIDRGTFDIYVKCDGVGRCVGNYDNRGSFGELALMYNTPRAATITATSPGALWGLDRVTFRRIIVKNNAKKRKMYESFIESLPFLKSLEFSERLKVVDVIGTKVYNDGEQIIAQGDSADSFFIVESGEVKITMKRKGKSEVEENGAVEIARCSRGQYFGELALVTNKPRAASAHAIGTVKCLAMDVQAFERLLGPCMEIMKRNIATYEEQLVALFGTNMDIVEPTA
proCasp7 act = procaspase-7 activators, primary screen, counter-screen for procaspase-3 activator project, biochemical, absorbance, HTS, human; Caspase-7 (Homo sapiens), P55210; recombinant procaspase-7, Ac-DEVD-pNA absorbance 405 nm; D23A/D198A/D206A triple mutant, cannot self-cleave; scale: DMSO 0, 5 µM enzyme 100; activation, % at 8.5 µM; 330,000 tested, 0.093% active; AID 463210, 2010;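 active means percent activation above the screen-wide mean plus 3 SD, cut at about 25% in these data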
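Test system: Procaspase-7 triple mutant (PC-7 D3A). Also added: Ac-DEVD-pNA substrate, 400 µM as added. Schedule: 1 h enzyme–compound preincubation and 2 h substrate reaction, both 25 °C. Signal: p-Nitroaniline absorbance at 405 nm, read at 0 and 120 min. Control set: low DMSO alone, high DMSO plus 5 µM PC-7.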
PKA-R1A act = activators of PKA-R1A holoenzyme, primary screen, biochemical, fluorescence polarization, Cy5-IP20, bovine R1A, mouse PKAc. AID 504707, 2011. activation, % at 11.4 µM. 340,000 tested, 0.083% active. PKA-R1A dissociation; scaled: DMSO 0%, 113 µM cGMP 100%;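 active means percent activation above the mean of all tested compounds plus 3 SD, cut at about 19% in these data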;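 further: higher means more PKAc released from R1A so a rise in polarization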
PC3 D3A act = procaspase-3 activators, counter-screen for dual procaspase-3/7 activator project, biochemical, absorbance, PC-3 D3A mutant, human | 290 tested, under 10 active | activation, % at 8.5 µM | shares compounds with proCasp7 act | recombinant PC-3 D3A, Ac-DEVD-pNA absorbance 405 nm; aspartates 9, 28, 175 changed to alanine; 100% = enzyme control;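 active means mean percent activation across triplicates above a set limit taken from the earlier primary procaspase-3 screen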;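 further: 0% = DMSO wells and 100% = DMSO wells with 5 µM added PC-3 D3A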
Procasp7 act = activation of procaspase-7 enzyme – biochemical, absorbance, human, dual procaspase-3/-7 activator project, confirmation. shares compounds with proCasp7 act. recombinant procaspase-7, Ac-DEVD-pNA absorbance 405 nm; D23A/D198A/D206A mutant that cannot self-cleave. activation, % at 8.5 µM. 290 tested, under 10 active;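 active means mean activation above a set limit carried over from the earlier primary screen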;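 further: 0% = DMSO only and 100% = DMSO with added 5 µM PC-7 enzyme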
* marks the source's active call; other numbers are inactive results; · = no result shown.

SMILES	proCasp3 act	PKA-R2B act	proCasp7 act	PKA-R1A act	PC3 D3A act	Procasp7 act
Cc1ccc(C(=O)N/N=C\c2cccs2)cn1	8.9	-4.9	1.8	5.1	·	·
O=C(CNC1CCCCC1)Nc1ccc(S(=O)(=O)N2CCCCC2)cc1	3.6	-7.0	11.6	9.3	·	·
CCOC(=O)c1cc(-c2ccc3c(c2)OCCO3)nc2c1c(C)nn2CCC#N	25.2*	-1.2	53.9*	-5.3	-28.7	-35.0
CC(C)(C)NCCCCOc1ccccc1F	0.4	-4.5	5.1	-3.0	·	·
Cc1cc2c(c(=O)n1C)C(Cc1ccccc1)C(C#N)=C(N)O2 (stereo not given)	38.2*	-4.7	46.8*	4.7	-27.2	-35.1
COc1cc2c(cc1OC)C(C)N(C(=O)c1cc3c(s1)-c1ccccc1OC3)CC2 (stereo not given)	25.5*	-12.8	37.4*	-5.6	12.7	10.9
COCc1cc(C)nc2sc(C(=O)Nc3ccccc3Br)c(N)c12	6.3	-13.2	35.9*	-9.6	-28.6	-35.1
CC(C)Cn1c(-c2csc3c2CCCC3)n[nH]c1=S	-24.8	-6.3	-26.1	-15.4	·	·
Cc1cccc(C2=NN(c3ccc(Br)cc3)[C@@H](C(=O)N3CCOC3=O)[C@@H]2c2ccc(F)cc2)c1	35.4*	-15.8	25.9*	-2.6	-29.4	-35.1
C=CCc1c(O)c(CC)cc2c(C)cc(=O)oc12	25.2*	-14.6	28.3*	-20.1	-29.4	-34.4
C/C(CC(=O)NCc1ccccc1Cl)=N/NC(=O)c1ccccn1	-2.1	4.4	3.9	5.9	·	·
OC[C@@H]1[C@@H](c2ccccc2)C(c2ccccc2)=NN1c1ccccc1	17.4	-11.8	30.7*	-3.2	-30.4	-36.4
OC[C@@H]1[C@@H](c2ccccc2)C(c2ccc(F)cc2)=NN1c1ccccc1	16.4	-12.7	28.7*	-3.8	-29.1	-34.6
COc1ccc(C2CC(c3ccccc3)=NN2c2ccc(C(N)=O)cc2)cc1 (stereo not given)	30.4*	-9.9	38.4*	6.1	-28.9	-36.1
COc1ccc(-c2c(C#N)c(N)nc3c2CCc2ccccc2-3)cc1OC	34.2*	·	65.2*	·	-29.1	-35.4
Fc1ccc(C2=NN(c3ccccc3)C(c3ccco3)C2)cc1 (stereo not given)	31.6*	-7.0	43.6*	-20.3	-29.3	-33.9
O=c1cc(O)c2ccc(O)cc2o1	5.1	-3.8	-4.0	-0.4	·	·
Cc1ccc(-n2nc3ccc(N)cc3n2)cc1	-1.7	-3.0	6.2	3.1	·	·
C=CCn1c(O)c(N=NC(=S)Nc2ccc(OC)cc2)c2ccccc21	9.6	-18.7	-2.7	-0.2	·	·
COc1ccc2sc(-c3ccc(N(C)C)cc3)c(C#CC(C)(C)O)c2c1	48.7*	-2.9	69.6*	-10.3	-29.6	-36.1
O=C(Nc1nccs1)c1cc2c(s1)-c1ccccc1OC2	29.6*	-1.9	28.2*	7.9	-29.0	-35.3
CCN(CC)S(=O)(=O)c1cc(NC(=O)CSc2nnc(N)s2)ccc1C	4.5	5.7	-6.2	-2.1	·	·
COc1ccc(C2CC(c3ccccc3)=NN2c2ccc(S(N)(=O)=O)cc2)cc1 (stereo not given)	27.9*	-10.8	50.8*	-4.0	-28.4	-35.3
Cc1ccc(C(=O)N2CCOCC2)cc1[N+](=O)[O-]	3.3	7.5	6.1	-0.1	·	·
COc1ccc(C2CC(c3cccc(C(F)(F)F)c3)=NN2c2ccc(S(N)(=O)=O)cc2)cc1 (stereo not given)	43.9*	-10.2	52.9*	-11.5	-30.4	-35.2
SMILES	proCasp3 act	PKA-R2B act	proCasp7 act	PKA-R1A act	PC3 D3A act	Procasp7 act
Cc1nc2ccccc2cc1C(=O)N/N=C/c1cccs1	9.5	-1.2	0.5	-17.2	·	·
CCOC(=O)C1=C(C)NC(=O)NC1c1ccc(N2CCC(c3ccccc3)=N2)cc1 (stereo not given)	31.1*	3.3	72.4*	1.4	-29.9	-36.1
COc1cccc(C=Cc2nccc3ccccc23)c1OC	·	-1.5	·	4.6	·	·
CN(C)c1ccc(/C=C(\C#N)C(=O)NCc2ccco2)cc1	-6.0	·	-14.3	·	·	·
COc1ccc(NS(=O)(=O)c2cc(NC(=O)c3ccc(=O)[nH]c3)ccc2N2CCOCC2)cc1	-2.5	4.0	3.3	-5.7	·	·
COCCN(CC(=O)NCC1CCCO1)C(=O)CCC(=O)Nc1ccccn1 (stereo not given)	3.2	-0.3	11.2	9.5	·	·
CCCCOn1c(C)c(C(=O)OCC)c2c3no[n+]([O-])c3ccc21	2.7	-5.2	-9.0	3.0	·	·
Cc1ccc(NC(=O)CSCC(=O)N(CCC(C)C)c2c(N)n(Cc3ccccc3)c(=O)[nH]c2=O)cc1	·	-10.0	·	-3.9	·	·
NC(=O)c1c(NC(=O)c2ccccc2C(=O)O)sc2c1CCCC2	6.9	-3.2	5.4	-1.5	·	·
Clc1ccc2oc(-c3cccnc3)nc2c1	7.3	-7.5	-10.6	-6.3	·	·
O=c1c(-c2nnc(SCc3ccc(Cl)cc3Cl)o2)cccn1Cc1ccccc1	23.6*	2.6	87.0*	2.5	-12.0	-11.8
CCN(CC)c1ccc(/C=N/NC(=S)NCc2ccc(OC)cc2)cc1	44.1*	7.9	37.4*	-13.3	-30.4	-29.8
COc1ccc(C2CC(c3ccccc3Cl)=NN2c2ccc(S(N)(=O)=O)cc2)cc1 (stereo not given)	27.2*	-11.1	46.7*	-1.9	-29.1	-34.3
CC(NCc1ccccc1)c1ccccc1O (stereo not given)	1.5	-6.7	27.9*	-3.4	1.7	1.1
CCc1nc2c(s1)CCc1onc(-c3ccc(Cl)cc3)c1-2	-6.2	4.5	-2.2	-10.7	·	·
